# Shown are actives, neighbours in structure and some others; about 1.9% of the full set was active somewhere.
# aDG glyco up: increases alpha dystroglycan glycosylation. hit rate 0.22% among 360,000. Pro5-aDG cells, alpha-DG glycosylation AlphaScreen (IIH6); 0% Pro5, 100% B10-LARGE cell signal. activation, % at 10 µM. AID 624168;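 active = activation of at least 8% versus controls, or a plate z-score of at least 8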;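 also: Pro5 are CHO cells carrying HIG-tagged alpha-DG that lacks glycosylation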
# MsrA inhibitor: inhibits bovine methionine sulfoxide reductase A. purified bovine MsrA, absorbance read-out. inhibition, % at 15.5 µM. hit rate 0.75% among 360,000;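 also: 0% = vehicle wells with enzyme and 100% = reference inhibitor wells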
# UCH37 inh: human UCH37 deubiquitinating enzyme inhibition. Q9Y5K5. purified proteasome/UCH37, Ub-AMC cleavage fluorescence. inhibition, % (test concentration not listed). hit rate 0.33% among 330,000. AID 588478;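 active = mean inhibition over replicate wells above about 20%, limit read from the data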;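 also: 0% = compound-free wells with enzyme and 100% = wells lacking proteasome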
# Target sequence (Q9Y5K5 whole entry, looked up): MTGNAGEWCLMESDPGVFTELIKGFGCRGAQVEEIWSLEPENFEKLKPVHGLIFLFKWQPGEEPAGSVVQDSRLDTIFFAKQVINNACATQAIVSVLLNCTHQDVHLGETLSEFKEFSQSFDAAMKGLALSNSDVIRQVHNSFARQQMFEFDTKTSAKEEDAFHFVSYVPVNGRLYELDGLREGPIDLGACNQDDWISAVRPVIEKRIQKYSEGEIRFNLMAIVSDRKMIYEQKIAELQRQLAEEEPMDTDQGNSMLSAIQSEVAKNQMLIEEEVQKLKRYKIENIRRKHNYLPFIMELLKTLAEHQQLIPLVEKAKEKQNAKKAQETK
#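 Signal – fluorescence, ex 355 nm, em 460 nm · System – Proteasome-bound UCH37 · Input – 0.15 nM proteasome as dispensed · Timing – 30 min preincubation with enzyme, 25 min cleavage at room temperature · Read-out basis – percent inhibition of cleavage signal versus uninhibited and no-proteasome wells · Medium – Tris-HCl pH 7.4 with ATP-MgCl2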
# bovine MsrA act: activators of bovine methionine sulfoxide reductase A. purified bovine MsrA, absorbance read-out. activation, % at 10.6 µM. hit rate 0.3% among 360,000. AID 602163; in the data active = activation above about 7.5%;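 also: 0% = vehicle and 100% = reference activator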
# N-glyco inh: blocks N-linked glycosylation in D54 reporter cells | D54 ERlucT glycosylation luciferase reporter, 24 h; percent of 100 nM tunicamycin response | reporter increase, % at 12.5 µM | hit rate 0.23% among 360,000 | AID 588692;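 active = mean luciferase reporter signal, scaled so untreated is 0 and the glycosylation-blocking control 100, at or above a set limit in every replicate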;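 also: luciferase carries N-glycosylation sites so blocking glycosylation raises the light; 0% = median of neutral control wells and 100% = median of 100 nM tunicamycin wells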
# Vif inh: inhibitors of HIV Vif; inhibition, % at 7.49 µM; hit rate 0.35% among 340,000; HEK293T cells, Vif self-association by quenched fluorescence, imaging, 24 h; in the data active = inhibition above about 50%, passing the limit was not always enough
# MsrA inh confirm: bovine MsrA inhibition, confirmed; shares compounds with MsrA inhibitor; purified bovine MsrA, absorbance read-out; inhibition, % at 15.5 µM; hit rate 41% among 2,300; AID 651822;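 also: coupled to thioredoxin reductase with NADPH and selenocystamine and DMSO as substrate; 0% = vehicle only and 100% = full effect of reference inhibitor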
# * = called active by the depositor; i = inactive; . = not tested or not shown. Rule as the data show it, unless noted: active = inhibition above about 4.5%; inactive = the rest.
SMILES,aDG glyco up,MsrA inhibitor,UCH37 inh,bovine MsrA act,N-glyco inh,Vif inh,MsrA inh confirm
O=C(NN=Cc1ccncc1)c1cc(C2CC2)nc2ccccc12,.,.,2,.,.,.,.
O=NC1=C(c2c(O)[nH]c3ccccc23)CCCC1,0,1,3,-3,4,7,.
CCN(CC)c1ccc(C=NCCc2ccc(S(N)(=O)=O)cc2)cc1,0,4.7*,9,-12,-3,4,3
CC(C)Cc1nc(SCC(=O)N2CCCC2)c2c(=O)n(C)c(=O)n(C)c2n1,0,8.0*,2,-2,-1,6,7.2*
Cc1c(/C(O)=C2\C(=O)C(=O)N(CCN(C)C)C2c2cccnc2)cnn1-c1ccccc1 (configuration not stated),0,3,13,-5,1,-1,.
C=CCc1cc(/C=C2/NC(=O)NC2=O)cc(OCC)c1O,0,4.8*,4,-5,-1,2,4
O=C1c2cccc3cc([N+](=O)[O-])cc(c23)C(=O)N1/N=C/c1ccc(O)cc1O,0,4.7*,.,-5,10,6,2
Cc1c(C(=O)O)cccc1-c1ccc(C=O)o1,0,5.0*,6,-6,3,-5,3
O=C(NN=C/C=C/c1ccccc1)c1n[nH]c2c1CCC2,.,.,2,.,.,.,.
COc1ccccc1C(=O)NC(=S)Nc1ccc(NC(=O)c2ccco2)cc1,0,99*,0,-2,-4,-9,1
O=c1c2c3nc4ccccc4nc3n(N=Cc3ccncc3)c2ncn1-c1ccccc1,.,.,-4,.,.,.,.
O=C(O)c1cc(N/N=C/c2ccc(N3CCOCC3)cc2)ccc1Cl,0,4.8*,.,-13,-4,-8,5.8*
C(=Nn1cnnc1)c1ccccn1,.,.,1,.,.,.,.
CN1CCN(C=Nc2c(C#N)cnn2Cc2ccccc2)CC1,.,.,4,.,.,.,.
COc1cccc(/C=N/NC(=O)c2cc3c(OC)cccc3[nH]2)c1OC,0,5.3*,.,-4,4,-6,3
Cc1cccn2c(=O)c3cc(C(=O)NCc4ccccc4)c(=N)n(CCCN4CCOCC4)c3nc12,0,0,-360,-2,5,0,.
CCOC(=O)c1c(Nc2ccc(Cl)cc2)sc(C=C2C=Nc3ccccc32)c1O,.,.,8,.,.,.,.
COCCNC(=S)N/N=C/c1ccc(N2CCOCC2)cc1,2,8.1*,.,-6,0,-2,5.9*
O=C(N/N=C\c1cn(-c2ccccc2)nc1-c1ccccc1)c1ccc(Br)o1,1,6.4*,.,-11,22,-4,2
CCN(C)c1ccc(C=Nn2nnnc2N)cc1,.,.,-92,.,.,.,.
O=C(Nc1ccc(C(=O)O)cc1)/C(=C\C=C\c1ccccc1)NC(=O)c1ccccc1Br,0,8.7*,18,-12,.,.,6.4*
O=C(NN=Cc1ccc(O)c(O)c1O)/C(=C/c1ccc([N+](=O)[O-])cc1)NC(=O)c1ccccc1,.,.,8,.,.,.,.
c1ccc2c(c1)nc(Nc1ccc3c(c1)OCO3)c1nnnn12,0,-1,-15,-5,-3,7,.
CS(=O)(=O)c1ccc2nc(NC(=O)c3ccc(=O)[nH]c3)sc2c1,0,6.3*,5,-19,0,4,6.0*
O=C(NN=C1CCc2ccccc21)c1ccc(O)cc1,.,.,0,.,.,.,.
SMILES,aDG glyco up,MsrA inhibitor,UCH37 inh,bovine MsrA act,N-glyco inh,Vif inh,MsrA inh confirm
O=[N+]([O-])c1cccc(C=Nn2c(COc3ccccc3)n[nH]c2=S)c1,.,.,5,.,.,.,.
O=C(NC(=S)Nc1cccc([N+](=O)[O-])c1)c1ccco1,0,0,1,4,1,.,.
COc1ccc2cc3cc(C(=O)NCCCN4CCOCC4)oc3nc2c1,0,6.6*,i,-7,8,1,4
O=C(N/N=C/c1ccc([N+](=O)[O-])cc1)c1ccc(NS(=O)(=O)c2cccs2)cc1,0,5.4*,.,-4,-1,11,6.3*
Cc1ccc(C(=O)O)cc1N1C(=O)c2cccc3c([N+](=O)[O-])ccc(c23)C1=O,0,2,.,-4,7,16,.
CNC(=S)NN=Cc1ccc(-c2cc([N+](=O)[O-])ccc2Cl)o1,.,.,6,.,.,.,.
O=C(ON=C(c1ccccc1)c1ccncc1)c1ccccc1[N+](=O)[O-],.,.,3,.,.,.,.
O=[N+]([O-])c1cc(S(=O)(=O)N2CCCC2)ccc1NN=Cc1ccncc1,.,.,7,.,.,.,.
COc1cc(C=NOCC(=O)NC2CCCCC2)ccc1OCc1ccccc1,.,.,3,.,.,.,.
O=C(Nc1cccc(C(=O)O)c1)/C(=C\c1ccccc1)NC(=O)c1ccccc1,0,3,0,-5,4,1,.
C(=Nc1nc2ccccc2n1CCN1CCOCC1)c1cccs1,.,.,-2,.,.,.,.
O=C(O)CSc1cc(NS(=O)(=O)c2ccc(Br)cc2)c2ccccc2c1O,3.4*,4.9*,.,9.3*,14,1,-1
COc1ccc(/C=C(/NC(=O)c2ccccc2)C(=O)N/N=C/c2ccncc2)cc1,0,6.0*,.,-3,0,18,4.9*
C/C(=N\NC(=O)c1ccc(NS(=O)(=O)c2cccs2)cc1)c1ccc(O)cc1O,0,5.5*,.,-3,0,-6,4.7*
COc1ccc(C(=O)N/C(=C/c2cccs2)c2nc3ccccc3[nH]2)cc1OC,0,5.3*,-12,-5,5,-3,4
COc1ccc(C)cc1Nc1n[n+](C)c(-c2c3ccccc3cc3ccccc23)s1,0,0,0,.,-2,2,.
O=C(N/N=C/c1ccc(-c2ccccc2[N+](=O)[O-])o1)c1cccnc1,0,7.1*,.,1,7,20,3
CCOC(=O)N/N=C/c1ccc(N(CC)CC)cc1O,0,6.1*,.,-7,16,1,6.3*
O=[N+]([O-])c1ccc(O)c(C=Nc2cccc3ncccc23)c1,0,5.2*,6,-14,7,7,3
CC(=NNC(=O)c1cc(-c2ccc(C)s2)nc2ccccc12)c1cccnc1,.,.,-480,.,.,.,.
Cc1ccc(/C=N/N=C2/NC(=O)C(CC(=O)Nc3ccc(Cl)cc3)S2)o1 (configuration not stated),0,1,.,-2,3,4,.
O=S1(=O)CCC(N=Cc2ccc(-c3ccc(Cl)cc3)o2)C1 (configuration not stated),0,4.8*,1,-2,1,9,4
CCOc1cc(C=NNC(=O)c2ccncc2)ccc1OC(=O)c1ccccc1,.,.,0,.,.,.,.
O=C(N/N=C/c1ccc[nH]1)c1cccnc1,0,5.7*,.,-5,2,.,5.2*
O=C(N/N=C/C(Cl)=C\c1ccccc1)c1cnccn1,0,4,.,-17,3,18,.
CCNc1nc(NC(C)C)nc(Oc2ccc(C=NO)cc2)n1,.,.,2,.,.,.,.
O=C(NN=Cc1ccc(F)cc1)c1cc[n+]([O-])cc1,.,.,6,.,.,.,.

# Source: PubChem BioAssay (several laboratories)
